In general, MIC refers to the lowest concentration found to suppress growth. The low end stands for inhibition by little substance, the high end for a need for much substance.

SMILES strings stand for the structures. In brackets after ≈: the same amount, converted by molar mass.

Assay [1] deals with Aspergillus fumigatus. Kind of assay: Tested in vitro for minimum inhibitory concentration against Aspergillus fumigatus. Format: functional. A digest of the protocol: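 Broth macrodilution in glass tubes with Sabouraud's dextrose broth (pH 6.5). Compounds were dissolved in DMSO and serially diluted in medium. Inoculum was filamentous fungus harvested by spatula from Kimmig agar cultures grown 21 days at 30 °C. Tubes were incubated 72 h at 30 °C. MIC was the lowest concentration with no macroscopically visible growth.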

Assay [2] deals with Candida albicans. Kind of assay: Tested in vitro for minimum inhibitory concentration against Candida albicans 124. The assay is classed as functional. The essentials: (§1)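 Yeasts were tested by tube dilution in malt extract broth (pH 4.8), with DMSO-dissolved compounds serially diluted in the broth. Blastospores came from yeast nitrogen base cultures shaken at 37 °C for about 30 h. After 48 h at 30 °C, MIC was read as the lowest concentration without macroscopic growth.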

In assay [3] the test system is Candida parapsilosis. Kind of assay: Tested in vitro for minimum inhibitory concentration against Candida parapsilosis 39. The assay is classed as functional. To be noted: Lodderomyces parapsilosis. The essentials: as §1
Assay [4] has as its system Microsporum canis. Kind of assay: Tested in vitro for minimum inhibitory concentration against Microsporum canis. The assay is classed as functional. The essentials: (§2)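 Glass-tube serial dilution in Sabouraud's dextrose broth (pH 6.5), with compounds dissolved in DMSO and diluted in medium. Mycelial inoculum was scraped from 21-day Kimmig agar cultures grown at 30 °C. Incubation was 7 days at 30 °C. MIC was the lowest concentration giving no macroscopically detectable growth.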

Assay [5] deals with Sporothrix schenckii. Kind of assay: Tested in vitro for minimum inhibitory concentration against Sporothrix schenck ii. Format: functional. A digest of the protocol: as §2
The test system of assay [6] is Trichophyton benhamiae. Kind of assay: Tested in vitro for minimum inhibitory concentration against Trichophyton mentagrophytes. Format: functional, Arthroderma benhamiae. The essentials: as §2
The subject of assay [7] is Candida albicans. Kind of assay: Tested in vitro for minimum inhibitory concentration against Candida albicans 9. Format: functional. A digest of the protocol:
as §1

With `CN(C/C=C/C#CC(C)(C)C)Cc1cccc2ccc(F)cc12`, the MIC in assay [1] is 0.4 µg/mL (≈ 1.29 µM); in assay [2], 12.5 µg/mL (≈ 40.4 µM); in assay [3], 0.4 µg/mL (≈ 1.29 µM); in assay [4], 0.006 µg/mL (≈ 0.0194 µM); in assay [5], 0.4 µg/mL (≈ 1.29 µM); in assay [6], 0.006 µg/mL (≈ 0.0194 µM). Moreover, the MIC in assay [7] came to 3.13 µg/mL (≈ 10.1 µM).

Take `CN(C/C=C/C#CC(C)(C)C)Cc1cc(C#N)cc2ccccc12`: the minimum inhibitory concentration (MIC) in assay [1] is over 200 µg/mL; in assay [2] it was over 200 µg/mL; in assay [3], 0.4 µg/mL (≈ 1.26 µM); in assay [4], 0.05 µg/mL (≈ 0.158 µM); in assay [5], over 200 µg/mL; in assay [6], 0.05 µg/mL (≈ 0.158 µM). For the same compound, in assay [7], the MIC was over 200 µg/mL.

For the compound `CN(C/C=C/C#CC(C)(C)C)Cc1cccc2c(F)cc(F)cc12`, the minimum inhibitory concentration (MIC) in assay [1] was 0.1 µg/mL (≈ 0.305 µM); in assay [2], 1.56 µg/mL (≈ 4.76 µM); in assay [3] it was 0.1 µg/mL (≈ 0.305 µM); in assay [4], 0.003 µg/mL (≈ 0.00916 µM); in assay [5] it was 0.1 µg/mL (≈ 0.305 µM); in assay [6] it was 0.003 µg/mL (≈ 0.00916 µM). Moreover, the lowest concentration to inhibit growth in assay [7] (MIC) was 0.8 µg/mL (≈ 2.44 µM).

On to `CN(C/C=C/C#CC(C)(C)C)Cc1cccc2c(Cl)cccc12`, for which the MIC was 0.1 µg/mL (≈ 0.307 µM) in assay [1]; 1.56 µg/mL (≈ 4.79 µM) in assay [2]; 0.2 µg/mL (≈ 0.614 µM) in assay [3]; 0.006 µg/mL (≈ 0.0184 µM) in assay [4]; 0.4 µg/mL (≈ 1.23 µM) in assay [5]; 0.003 µg/mL (≈ 0.00921 µM) in assay [6]. This compound yielded an MIC in assay [7] of 0.8 µg/mL (≈ 2.45 µM).

`CN(C/C=C/C#CC(C)(C)C)Cc1cccc2c(Cl)csc12`: the MIC in assay [1] was 0.1 µg/mL (≈ 0.301 µM); in assay [2], 0.8 µg/mL (≈ 2.41 µM); in assay [3], 0.1 µg/mL (≈ 0.301 µM); in assay [4], 0.003 µg/mL (≈ 0.00904 µM); in assay [5], 0.2 µg/mL (≈ 0.603 µM); in assay [6], 0.0015 µg/mL (≈ 0.00452 µM). The compound further had an MIC in assay [7] of 0.4 µg/mL (≈ 1.21 µM).

For `CN(C/C=C/C#CC(C)(C)C)Cc1ccc(F)c2ccccc12`, the MIC in assay [1] was determined as 3.13 µg/mL (≈ 10.1 µM); in assay [2], 25 µg/mL (≈ 80.8 µM); in assay [3] it was 0.8 µg/mL (≈ 2.59 µM); in assay [4] it was 0.01 µg/mL (≈ 0.0323 µM); in assay [5] it was 0.4 µg/mL (≈ 1.29 µM); in assay [6], 0.01 µg/mL (≈ 0.0323 µM). This compound came in with a minimum inhibitory concentration (MIC) in assay [7] of 12.5 µg/mL (≈ 40.4 µM).

For the compound `CN(C/C=C/C#CC(C)(C)C)Cc1cccc2c(Br)cccc12`, the MIC in assay [1] turned out to be 1.56 µg/mL (≈ 4.21 µM); in assay [2], 3.13 µg/mL (≈ 8.45 µM); in assay [3], 0.8 µg/mL (≈ 2.16 µM); in assay [4], 0.01 µg/mL (≈ 0.027 µM); in assay [5], 0.1 µg/mL (≈ 0.27 µM); in assay [6] it was 0.006 µg/mL (≈ 0.0162 µM). Further, the MIC in assay [7] turned out to be 1.56 µg/mL (≈ 4.21 µM).

`CN(C/C=C/C#CC(C)(C)C)Cc1cccc2c(F)cccc12`: the MIC in assay [1] was 0.1 µg/mL (≈ 0.323 µM); in assay [2] it was 3.13 µg/mL (≈ 10.1 µM); in assay [3], 0.2 µg/mL (≈ 0.646 µM); in assay [4] it was 0.006 µg/mL (≈ 0.0194 µM); in assay [5], 0.2 µg/mL (≈ 0.646 µM); in assay [6], 0.006 µg/mL (≈ 0.0194 µM). Moreover, the MIC in assay [7] came out at 1.56 µg/mL (≈ 5.04 µM).

With `Cc1cc(CN(C)C/C=C/C#CC(C)(C)C)c2ccccc2c1`, the MIC in assay [1] stood at 3.13 µg/mL (≈ 10.2 µM); in assay [2] it was 50 µg/mL (≈ 164 µM); in assay [3], 1.56 µg/mL (≈ 5.11 µM); in assay [4], 0.02 µg/mL (≈ 0.0655 µM); in assay [5], 0.2 µg/mL (≈ 0.655 µM); in assay [6], 0.01 µg/mL (≈ 0.0327 µM). For the same compound, the MIC in assay [7] stood at 50 µg/mL (≈ 164 µM).

For the compound `CN(C/C=C/C#CC(C)(C)C)Cc1cc(F)cc2ccccc12`, the MIC in assay [1] was found to be 0.8 µg/mL (≈ 2.59 µM); in assay [2], 6.25 µg/mL (≈ 20.2 µM); in assay [3], 0.2 µg/mL (≈ 0.646 µM); in assay [4] it was 0.006 µg/mL (≈ 0.0194 µM); in assay [5] it was 0.2 µg/mL (≈ 0.646 µM); in assay [6] it was 0.006 µg/mL (≈ 0.0194 µM). Moreover, the MIC in assay [7] was 0.8 µg/mL (≈ 2.59 µM).

On to `CN(C/C=C/C#CC(C)(C)C)Cc1cccc2c(C#N)cccc12`, for which the MIC in assay [1] was over 200 µg/mL; in assay [2] it was over 200 µg/mL; in assay [3], 3.13 µg/mL (≈ 9.89 µM); in assay [4], 0.4 µg/mL (≈ 1.26 µM); in assay [5], 6.25 µg/mL (≈ 19.8 µM); in assay [6], 0.2 µg/mL (≈ 0.632 µM). The same compound showed an MIC in assay [7] of over 200 µg/mL.

Regarding `Cc1ccc2cccc(CN(C)C/C=C/C#CC(C)(C)C)c2c1`, the MIC in assay [1] worked out at 1.56 µg/mL (≈ 5.11 µM); in assay [2], 50 µg/mL (≈ 164 µM); in assay [3], 0.8 µg/mL (≈ 2.62 µM); in assay [4] it was 0.05 µg/mL (≈ 0.164 µM); in assay [5], 0.4 µg/mL (≈ 1.31 µM); in assay [6], 0.01 µg/mL (≈ 0.0327 µM). The compound further gave an MIC in assay [7] of 25 µg/mL (≈ 81.8 µM).

Take `CN(C/C=C/C#CC(C)(C)C)Cc1ccc(C#N)c2ccccc12`: the MIC in assay [1] is over 200 µg/mL; in assay [2] it was over 200 µg/mL; in assay [3], 12.5 µg/mL (≈ 39.5 µM); in assay [4] it was 0.1 µg/mL (≈ 0.316 µM); in assay [5] it was over 200 µg/mL; in assay [6], 0.2 µg/mL (≈ 0.632 µM). In assay [7], this compound gave an MIC of over 200 µg/mL.

Regarding `Cc1ccc2c(CN(C)C/C=C/C#CC(C)(C)C)cccc2c1`, the MIC in assay [1] is over 200 µg/mL; in assay [2], 25 µg/mL (≈ 81.8 µM); in assay [3] it was 0.8 µg/mL (≈ 2.62 µM); in assay [4], 0.05 µg/mL (≈ 0.164 µM); in assay [5], 0.4 µg/mL (≈ 1.31 µM); in assay [6], 0.01 µg/mL (≈ 0.0327 µM). Further, inhibition of growth in assay [7] (MIC) required 12.5 µg/mL (≈ 40.9 µM).

Turning to `Cc1ccc(CN(C)C/C=C/C#CC(C)(C)C)c2ccccc12`, the MIC in assay [1] was over 200 µg/mL; in assay [2], 50 µg/mL (≈ 164 µM); in assay [3], 3.13 µg/mL (≈ 10.2 µM); in assay [4] it was 0.05 µg/mL (≈ 0.164 µM); in assay [5], 0.8 µg/mL (≈ 2.62 µM); in assay [6], 0.02 µg/mL (≈ 0.0655 µM). The compound also registered a minimal inhibitory concentration (MIC) in assay [7] of 25 µg/mL (≈ 81.8 µM).

Turning to `CN(C/C=C/C#CC(C)(C)C)Cc1cccc2ccc(Cl)cc12`, the MIC is 1.56 µg/mL (≈ 4.79 µM) in assay [1]; 12.5 µg/mL (≈ 38.4 µM) in assay [2]; 0.4 µg/mL (≈ 1.23 µM) in assay [3]; 0.02 µg/mL (≈ 0.0614 µM) in assay [4]; 0.4 µg/mL (≈ 1.23 µM) in assay [5]; 0.02 µg/mL (≈ 0.0614 µM) in assay [6]. This compound yielded an MIC in assay [7] of 3.13 µg/mL (≈ 9.6 µM).

Take `Cc1cccc2c(CN(C)C/C=C/C#CC(C)(C)C)cccc12`: the minimum inhibitory concentration (MIC) came to 0.8 µg/mL (≈ 2.62 µM) in assay [1]; 12.5 µg/mL (≈ 40.9 µM) in assay [2]; 1.56 µg/mL (≈ 5.11 µM) in assay [3]; 0.02 µg/mL (≈ 0.0655 µM) in assay [4]; 0.4 µg/mL (≈ 1.31 µM) in assay [5]; 0.006 µg/mL (≈ 0.0196 µM) in assay [6]. In assay [7], the MIC came out at 6.25 µg/mL (≈ 20.5 µM).

Consider `CN(C/C=C/C#CC(C)(C)C)Cc1cccc2cc(F)ccc12`, for which the MIC is 6.25 µg/mL (≈ 20.2 µM) in assay [1]; 25 µg/mL (≈ 80.8 µM) in assay [2]; 1.56 µg/mL (≈ 5.04 µM) in assay [3]; 0.006 µg/mL (≈ 0.0194 µM) in assay [4]; 0.8 µg/mL (≈ 2.59 µM) in assay [5]; 0.006 µg/mL (≈ 0.0194 µM) in assay [6]. In assay [7], this compound had an MIC of 6.25 µg/mL (≈ 20.2 µM).

Take `CN(C/C=C/C#CC(C)(C)C)Cc1cccc2ccccc12` [TERBINAFINE]: the MIC was 0.8 µg/mL (≈ 2.75 µM) in assay [1]; 25 µg/mL (≈ 85.8 µM) in assay [2]; 0.8 µg/mL (≈ 2.75 µM) in assay [3]; 0.006 µg/mL (≈ 0.0206 µM) in assay [4]; 0.4 µg/mL (≈ 1.37 µM) in assay [5]; 0.003 µg/mL (≈ 0.0103 µM) in assay [6]. Also, 6.25 µg/mL (≈ 21.4 µM) was the least that counted as inhibitory in assay [7] (MIC).

Source of the values: ChEMBL document CHEMBL1127027, “Synthesis and structure-activity relationships of naphthalene-substituted derivatives of the allylamine antimycotic terbinafine” (1993).
